Each molecule was assayed against 72 kDa type IV collagenase (Homo sapiens, UniProt P08253) (assay: Inhibition of MMP2 by microtiter plate fluorimetric assay). Conditions: in the assay text read “spectrophotometric” for “fluorimetric”.
Outline: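 Enzyme and compound preincubated 30 min at 37 °C in 50 mM sodium borate buffer, pH 8.5. Substrate was added for a further 60 min at 37 °C, then 0.03% picrylsulfonic acid for 20 min at room temperature. Absorbance was read at 450 nm. The no-compound well was taken as 100% and the enzyme-only well as blank. Inhibition % = (OD100% − ODcompound)/(OD100% − ODblank) × 100.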

Chain of 72 kDa type IV collagenase (P08253 whole entry): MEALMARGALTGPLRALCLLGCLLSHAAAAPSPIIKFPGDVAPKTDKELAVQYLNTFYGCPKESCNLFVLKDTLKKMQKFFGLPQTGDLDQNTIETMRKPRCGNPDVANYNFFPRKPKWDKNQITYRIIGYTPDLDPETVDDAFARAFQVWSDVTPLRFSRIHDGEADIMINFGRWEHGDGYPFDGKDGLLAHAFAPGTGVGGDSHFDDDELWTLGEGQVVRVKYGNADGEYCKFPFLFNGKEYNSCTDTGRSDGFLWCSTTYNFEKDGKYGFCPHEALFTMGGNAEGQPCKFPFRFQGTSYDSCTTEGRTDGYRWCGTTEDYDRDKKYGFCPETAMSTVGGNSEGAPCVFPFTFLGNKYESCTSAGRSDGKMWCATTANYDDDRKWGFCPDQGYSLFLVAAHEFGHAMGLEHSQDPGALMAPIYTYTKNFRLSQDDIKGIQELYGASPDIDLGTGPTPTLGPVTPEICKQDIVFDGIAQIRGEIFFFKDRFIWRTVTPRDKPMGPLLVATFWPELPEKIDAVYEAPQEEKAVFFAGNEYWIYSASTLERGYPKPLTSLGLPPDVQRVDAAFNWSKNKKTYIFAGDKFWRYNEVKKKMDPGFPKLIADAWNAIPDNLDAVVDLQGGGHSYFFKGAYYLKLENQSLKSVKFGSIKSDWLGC

Compound	IC50 [µM]
COC(=O)[C@@H]1C[C@@H](OC(=O)c2ccccc2)CN1S(=O)(=O)c1ccc(C)cc1	3.2
COC(=O)[C@@H]1C[C@@H](OC(=O)c2ccc(Cl)cc2)CN1S(=O)(=O)c1ccc(C)cc1	2.2
COC(=O)[C@@H]1C[C@@H](OC(=O)/C=C/c2ccccc2)CN1S(C)(=O)=O	0.5
COC(=O)[C@@H]1C[C@@H](OC(=O)c2ccc(Cl)cc2)CN1S(=O)(=O)c1ccccc1	2.7
COC(=O)[C@@H]1C[C@@H](OS(C)(=O)=O)CN1S(=O)(=O)c1ccccc1	1.3
COC(=O)[C@@H]1C[C@@H](OS(C)(=O)=O)CN1S(=O)(=O)c1ccc(C)cc1	0.2
COC(=O)[C@@H]1C[C@@H](OS(=O)(=O)c2ccc(C)cc2)CN1S(C)(=O)=O	0.2
COC(=O)[C@@H]1C[C@@H](OC(=O)c2ccc(Cl)cc2)CN1S(C)(=O)=O	1.5
COC(=O)[C@@H]1C[C@@H](OS(=O)(=O)c2ccccc2)CN1S(C)(=O)=O	0.7
COC(=O)[C@@H]1C[C@@H](OC(=O)c2ccccc2)CN1S(C)(=O)=O	5.2
COC(=O)[C@@H]1C[C@@H](OC(=O)c2ccccc2)CN1S(=O)(=O)c1ccccc1	3.5
COC(=O)[C@@H]1C[C@@H](OS(C)(=O)=O)CN1S(C)(=O)=O	8.9

Stronger by IC50, values ahead:

IC50 [µM]	Compound
0.02	CS(=O)(=O)N1C[C@H](O)C[C@H]1C(=O)NO
0.09	COC(=O)[C@@H]1C[C@@H](OC(=O)/C=C/c2ccccc2)CN1S(=O)(=O)c1ccccc1
0.04	COC(=O)[C@@H]1C[C@@H](OC(=O)/C=C/c2ccccc2)CN1S(=O)(=O)c1ccc(C)cc1
0.04	COC(=O)[C@@H]1C[C@@H](OS(=O)(=O)c2ccc(C)cc2)CN1S(=O)(=O)c1ccccc1
0.05	COC(=O)[C@@H]1C[C@@H](OS(=O)(=O)c2ccccc2)CN1S(=O)(=O)c1ccc(C)cc1
0.004	O=C(NO)[C@@H]1C[C@@H](O)CN1S(=O)(=O)c1ccccc1
0.01	COC(=O)[C@@H]1C[C@@H](OS(=O)(=O)c2ccccc2)CN1S(=O)(=O)c1ccccc1
0.007	COC(=O)[C@@H]1C[C@@H](OS(=O)(=O)c2ccc(C)cc2)CN1S(=O)(=O)c1ccc(C)cc1
0.002	Cc1ccc(S(=O)(=O)N2C[C@H](O)C[C@H]2C(=O)NO)cc1

These molecules were tested against Aminopeptidase N (Homo sapiens, UniProt P15144) (assay: Inhibition of APN by spectrophotometric assay). Conditions: not given.
Outline: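 Enzyme and compound preincubated 30 min at 37 °C in 50 mM sodium phosphate buffer, pH 7.2. L-leucine p-nitroanilide substrate was then added for a further 60 min at 37 °C, and absorbance was read at 405 nm. The no-compound well was taken as 100% and the enzyme-only well as blank. Inhibition % = (OD100% − ODcompound)/(OD100% − ODblank) × 100.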

Chain of Aminopeptidase N (P15144 whole entry): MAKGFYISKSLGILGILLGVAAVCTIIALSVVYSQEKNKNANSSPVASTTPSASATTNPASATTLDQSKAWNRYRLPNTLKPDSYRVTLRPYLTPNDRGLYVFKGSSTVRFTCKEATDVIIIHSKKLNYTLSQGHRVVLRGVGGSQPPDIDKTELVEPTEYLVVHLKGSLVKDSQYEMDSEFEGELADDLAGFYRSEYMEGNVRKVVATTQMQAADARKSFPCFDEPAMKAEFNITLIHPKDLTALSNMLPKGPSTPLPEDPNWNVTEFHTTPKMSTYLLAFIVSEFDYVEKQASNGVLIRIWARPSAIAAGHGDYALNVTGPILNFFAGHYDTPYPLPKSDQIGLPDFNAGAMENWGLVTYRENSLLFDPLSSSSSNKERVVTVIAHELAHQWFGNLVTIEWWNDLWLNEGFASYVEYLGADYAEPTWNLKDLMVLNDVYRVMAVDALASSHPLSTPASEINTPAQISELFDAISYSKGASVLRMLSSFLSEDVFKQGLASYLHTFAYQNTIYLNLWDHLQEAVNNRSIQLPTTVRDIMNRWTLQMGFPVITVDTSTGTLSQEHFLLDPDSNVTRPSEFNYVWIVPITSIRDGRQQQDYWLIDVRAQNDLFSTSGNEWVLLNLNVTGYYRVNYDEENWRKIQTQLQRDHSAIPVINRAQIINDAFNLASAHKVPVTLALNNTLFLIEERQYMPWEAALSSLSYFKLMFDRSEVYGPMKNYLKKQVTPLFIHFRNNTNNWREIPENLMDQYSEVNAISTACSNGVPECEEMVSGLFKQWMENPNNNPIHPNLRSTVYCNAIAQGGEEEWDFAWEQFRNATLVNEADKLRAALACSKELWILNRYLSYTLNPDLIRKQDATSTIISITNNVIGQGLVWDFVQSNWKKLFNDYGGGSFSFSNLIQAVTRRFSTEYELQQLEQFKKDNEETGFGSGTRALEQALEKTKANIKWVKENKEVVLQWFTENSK

Compound	IC50 [µM]
COC(=O)[C@@H]1C[C@@H](OC(=O)c2ccccc2)CN1S(=O)(=O)c1ccc(C)cc1	24.8
COC(=O)[C@@H]1C[C@@H](OC(=O)c2ccc(Cl)cc2)CN1S(=O)(=O)c1ccc(C)cc1	51.2
COC(=O)[C@@H]1C[C@@H](OC(=O)/C=C/c2ccccc2)CN1S(C)(=O)=O	114
COC(=O)[C@@H]1C[C@@H](OC(=O)c2ccc(Cl)cc2)CN1S(=O)(=O)c1ccccc1	36.4
COC(=O)[C@@H]1C[C@@H](OS(C)(=O)=O)CN1S(=O)(=O)c1ccccc1	39.5
COC(=O)[C@@H]1C[C@@H](OS(C)(=O)=O)CN1S(=O)(=O)c1ccc(C)cc1	41.4
COC(=O)[C@@H]1C[C@@H](OS(=O)(=O)c2ccc(C)cc2)CN1S(C)(=O)=O	68.9
COC(=O)[C@@H]1C[C@@H](OC(=O)c2ccc(Cl)cc2)CN1S(C)(=O)=O	47.5
COC(=O)[C@@H]1C[C@@H](OS(=O)(=O)c2ccccc2)CN1S(C)(=O)=O	28.4
COC(=O)[C@@H]1C[C@@H](OC(=O)c2ccccc2)CN1S(C)(=O)=O	53.6
COC(=O)[C@@H]1C[C@@H](OC(=O)c2ccccc2)CN1S(=O)(=O)c1ccccc1	43.8
COC(=O)[C@@H]1C[C@@H](OS(C)(=O)=O)CN1S(C)(=O)=O	31.6

Now from value to molecule:

IC50 [µM]	Compound
26.3	CS(=O)(=O)N1C[C@H](O)C[C@H]1C(=O)NO
135	COC(=O)[C@@H]1C[C@@H](OC(=O)/C=C/c2ccccc2)CN1S(=O)(=O)c1ccccc1
169	COC(=O)[C@@H]1C[C@@H](OC(=O)/C=C/c2ccccc2)CN1S(=O)(=O)c1ccc(C)cc1
61.3	COC(=O)[C@@H]1C[C@@H](OS(=O)(=O)c2ccc(C)cc2)CN1S(=O)(=O)c1ccccc1
74.6	COC(=O)[C@@H]1C[C@@H](OS(=O)(=O)c2ccccc2)CN1S(=O)(=O)c1ccc(C)cc1
33.5	O=C(NO)[C@@H]1C[C@@H](O)CN1S(=O)(=O)c1ccccc1
47.3	COC(=O)[C@@H]1C[C@@H](OS(=O)(=O)c2ccccc2)CN1S(=O)(=O)c1ccccc1
101	COC(=O)[C@@H]1C[C@@H](OS(=O)(=O)c2ccc(C)cc2)CN1S(=O)(=O)c1ccc(C)cc1
21.7	Cc1ccc(S(=O)(=O)N2C[C@H](O)C[C@H]2C(=O)NO)cc1

From ChEMBL document CHEMBL1140058, “Synthesis of new sulfonyl pyrrolidine derivatives as matrix metalloproteinase inhibitors” (Bioorg Med Chem, 2008)
